CHRM4 antagonist – human M4 muscarinic receptor antagonists, primary screen, CHO cells, Fluo-8 calcium fluorescence. Muscarinic acetylcholine receptor M4 (Homo sapiens), P08173. CHO-hM4 cells, ACh EC80. inhibition, % at 3 µM. 360,000 compounds, 0.73% hits. AID 624125, 2012;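 active = inhibition above its plate's cutoff, the mean inhibition of sample wells plus 3 SD, cut at about 27% in these data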
Target sequence (P08173 whole entry, looked up): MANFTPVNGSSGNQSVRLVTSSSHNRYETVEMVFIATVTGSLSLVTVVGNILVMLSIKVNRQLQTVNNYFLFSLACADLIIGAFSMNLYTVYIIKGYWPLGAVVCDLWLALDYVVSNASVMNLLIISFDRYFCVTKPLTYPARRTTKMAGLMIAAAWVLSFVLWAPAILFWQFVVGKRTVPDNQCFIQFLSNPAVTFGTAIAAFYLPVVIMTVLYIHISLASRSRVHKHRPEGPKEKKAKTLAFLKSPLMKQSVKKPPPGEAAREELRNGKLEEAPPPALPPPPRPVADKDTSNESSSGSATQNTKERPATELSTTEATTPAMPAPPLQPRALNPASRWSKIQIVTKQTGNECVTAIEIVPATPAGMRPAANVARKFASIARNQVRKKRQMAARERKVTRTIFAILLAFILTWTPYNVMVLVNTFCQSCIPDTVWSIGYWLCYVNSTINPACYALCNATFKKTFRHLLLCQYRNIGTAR
CHRM4 agonist – human M4 muscarinic receptor agonists, primary screen, CHO-K1 cells, Fluo-8 calcium fluorescence. CHO-K1 hM4/Gqi5; vehicle 0%, full acetylcholine response 100%. 360,000 compounds, 0.14% hits. activation, % at 3 µM. AID 624127, 2012;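 active = activation above the run mean over all test wells plus 3 SD, cut at about 32% in these data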;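 also: peak over basal fluorescence ratio per well then scaled between controls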
M5 PAM – human M5 muscarinic receptor positive allosteric modulators, primary screen, CHO-K1 cells, Fluo-8 calcium fluorescence; Muscarinic acetylcholine receptor M5 (Homo sapiens), P08912; CHO-K1 hM5, ACh EC20 PAM; 0% = ACh EC20, 100% = ACh EC100; activation, % at 3 µM; 360,000 compounds, 0.3% hits;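 active = activation above the run cutoff, the mean activation of all test compounds plus 3 SD, cut at about 18% in these data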
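system = human M5 receptor in CHO-K1 cells | compound = one concentration, 3 µM final (nominal) | schedule = Post-acetylcholine fluorescence recording 140 s | signal = Fluo-8 calcium dye fluorescence, kinetic read | benchmarks = low control EC20 acetylcholine (0%), high control EC100 acetylcholine (100%) | repeats = singlicate, one well per test compound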
CHRM5 antagonist – human M5 muscarinic receptor antagonists, primary screen, CHO cells, Fluo-8 calcium fluorescence; CHO-hM5 cells, ACh EC80; inhibition, % at 3 µM; 360,000 compounds, 0.59% hits;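 active = inhibition above a per-plate cutoff, the mean of that plate's test compounds plus 3 SD, cut at about 27% in these data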
CHRM4 PAM – human M4 muscarinic receptor positive allosteric modulators, primary screen, CHO-K1 cells, Fluo-8 calcium fluorescence. CHO-K1 hM4/Gqi5, ACh EC20; 0% = ACh EC20, 100% = maximal ACh. activation, % at 3 µM. Muscarinic acetylcholine receptor M4 (Homo sapiens), P08173. 360,000 compounds, 0.4% hits;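 active = activation above its plate's cutoff, the mean activation of sample wells plus 3 SD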
M5 ag – human M5 muscarinic receptor agonists, primary screen, CHO-K1 cells, Fluo-8 calcium fluorescence. Muscarinic acetylcholine receptor M5 (Homo sapiens), P08912. CHO-K1 hM5 cells; 0% DMSO wells, 100% maximal acetylcholine response. activation, % at 3 µM. 360,000 compounds, 0.19% hits. AID 624037, 2012;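 active = activation above the run's mean over test compounds plus 3 SD, cut at about 23% in these data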;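 also: signal is peak over basal fluorescence ratio across the kinetic read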
Of the large screens only hits and unclear results are named; the others gave an inactive call. This is a sample that favours compounds with a hit; in the whole collection about 1.9% have one here.

CC1=C(C)/C(=N\OS(=O)(=O)c2ccccc2)C=CC1=O	CHRM4 antagonist 67, CHRM5 antagonist 30
Cc1ccc(OCCNC(=O)C(=O)NCc2ccco2)cc1	CHRM4 antagonist 26.9
COc1cc(-c2noc(C3CCCN(C(=O)c4ccccc4)C3)n2)cc(OC)c1OC (stereo not drawn)	CHRM4 PAM 14
CCCCOCCCNc1ncnc2c1[nH]c1ccccc12	CHRM4 antagonist 31, CHRM5 antagonist 28
O=C(C1=C(O)C(=O)N(c2nccs2)C1c1ccccc1)c1cc2ccccc2o1 (stereo not drawn)	M5 ag 65
Cc1nn(C)c(Oc2ccccc2)c1CCNS(=O)(=O)c1ccccc1	none
C=CCN1C(=O)c2ccccc2Sc2ccc(C(=O)N3CCN(C)CC3)cc21	none
O=C1C(SCCO)=C(SCCO)C(=O)c2ccccc21	CHRM4 antagonist 61.1, CHRM5 antagonist 38.2
CCc1cc(C(=O)OC)c(NC(=O)c2ccoc2C)s1	none
O=c1[nH]cnc2c1ncn2[C@@H]1O[C@H](COS(=O)(=O)O)[C@@H](O)[C@H]1O	none
COC(=O)c1ccc(N)cc1O	M5 PAM 22.5
CC(=O)Nc1ccc(S(=O)(=O)N2CCCC2C(=O)Nc2ccc(F)cc2)cc1 (stereo not drawn)	none
CCN(CC(=O)Nc1cccc(S(=O)(=O)N(C)c2ccccc2)c1)Cc1cccs1	none
CC1=C(C(=O)OCC2CCCO2)C(c2ccc(C)cc2)C2=C(CCCC2=O)N1 (stereo not drawn)	M5 PAM 20
CCN(CC(=O)Nc1ccc(OC)cc1)C(=O)CN1C(=O)NC(C)(c2ccc3ccccc3c2)C1=O (stereo not drawn)	CHRM5 antagonist 32.4
COc1ccc(NC(=O)COc2ccc(N(C)S(=O)(=O)c3ccc(Cl)cc3)cc2)cc1OC	CHRM5 antagonist 29.1
CC(C)CCOc1cccc(OCC(=O)Nc2ccncc2)c1	CHRM5 antagonist 32.7
Cc1c(C(=O)OCC(C)(C)CN(C)C)oc2ccccc12	none
O=C1NCCSC1c1ccccc1 (stereo not drawn)	none
COc1ccc(CCNC(=O)c2ccc(CSc3ccc(Cl)cc3)o2)cc1OC	CHRM4 antagonist 30.4
CCN(CC)S(=O)(=O)c1ccc(C(=O)N(c2ccc(C)cc2)C2C=CS(=O)(=O)C2)cc1 (stereo not drawn)	none
Cc1ccc(-c2csc(N3CCN(CCCn4c(-c5ccncc5)nc5ccccc54)CC3)n2)cc1	none
Cc1ccc(Cn2ccc(=O)c(OCc3ccccc3)c2C)cc1	M5 PAM 22.5
Cc1ccc(NC(=O)c2cc([N+](=O)[O-])ccc2N2CCOCC2)cc1C	none
c1ccc(CCCNc2ncnc3nc[nH]c23)cc1	none
COc1ccc(CN2CCN(Cc3cccc(Oc4ccccc4)c3)CC2)c(OC)c1OC	CHRM5 antagonist 35
O=C(/C=C/c1ccccc1[N+](=O)[O-])N1CCN(c2ccccc2F)CC1	none
CSc1ncccc1C(=O)NC1CC(C)(C)Cc2c1cnn2-c1ccccc1C (stereo not drawn)	none
CN(C)S(=O)(=O)c1ccc(NC(=O)c2cc(-c3cccs3)nc3ccccc23)cc1	CHRM4 antagonist 34.4
CSCC[C@H](NC(=O)[C@H](Cc1ccccc1)n1c(=O)[nH]c2ccccc2c1=O)C(=O)NCC1CCC(C(=O)O)CC1 (stereo partly drawn)	none
CN1CCC(OC(c2ccccc2)c2ccc(Cl)cc2)C1 (stereo not drawn)	CHRM4 antagonist 57.8, CHRM5 antagonist 88.7
Nn1c(=O)c2ccccc2n2c(SCc3ccccc3)nnc12	M5 PAM 38.1, CHRM5 antagonist 29.4
COc1cccc(CN2CCNC(=O)C2CC(=O)N(C)C2CCOCC2)c1OC (stereo not drawn)	CHRM5 antagonist 28
COc1ccc(/C=N/NC(=O)c2ccoc2C)cc1O	CHRM4 PAM 32
CCCN1C(=O)c2cccc3c(N4CCCCC4)ccc(c23)C1=O	none
c1cnc2c(C3NCCc4c3[nH]c3ccccc43)cccc2c1 (stereo not drawn)	CHRM4 antagonist 38
CCCCCn1nnc2c(=O)oc3ccccc3c21	CHRM4 PAM 28
Cc1cc(NC(=O)CN2C(=O)NC(C)(c3ccc(OC(F)F)cc3)C2=O)no1 (stereo not drawn)	none
CC(=O)/C(C(=N)N1CCN(Cc2ccccc2)CC1)=C(\C)O	none
Cc1cnc(C(=O)OCC(=O)N2c3ccccc3NC(=O)C2(C)C)cn1	none
Nc1nc(-c2ccc3c(c2)OCCO3)c(CC(=O)O)s1	none
O=C(c1ccc(OC2CCN(Cc3ccccn3)CC2)cc1)N1CCCC(O)C1 (stereo not drawn)	M5 PAM 24
CCC(C)(C)C(=O)Nc1ncc(S(=O)(=O)c2ccc([N+](=O)[O-])cc2)s1	none
COc1ccc(-n2ncc3c(Nc4cccc(C)c4)ncnc32)cc1	CHRM4 PAM 19
CCOc1ccc(-c2cc(C(=O)Nc3ccc(C)c(NS(C)(=O)=O)c3)[nH]n2)c(C)c1	none
c1ccc(SCCN2CCN(c3ccccc3)CC2)cc1	none
CCOC(=O)c1c(NC(=O)CN2C(=O)NC(C)(c3ccc(OC(F)F)cc3)C2=O)sc(C)c1C (stereo not drawn)	none
COc1ccc(/C=C(/NC(=O)c2ccco2)C(=O)Nc2cccc(C(=O)O)c2)cc1	none
Oc1ccccc1NCC(O)Cn1ccc2ccccc21 (stereo not drawn)	CHRM4 antagonist 35.1
O=C1c2cccc3c(O)ccc(c23)C(=O)N1Cc1ccco1	CHRM4 antagonist 27.9, CHRM4 agonist 99.1, M5 ag 26.1
CCOC(=O)c1sc2nc(C)nc(NCc3cccnc3)c2c1C	none
O=C(CNC(=O)c1nc[nH]c1C(=O)N1CCNCC1)OCc1ccccc1	none
O=C(NC(=S)Nc1ccccc1F)c1ccc(Br)o1	none
Cc1nsc2nc3c(F)c(F)c(F)c(F)c3cc12	none

Source: PubChem (The Scripps Research Institute Molecular Screening Center)
